Data reported in ChEMBL document CHEMBL5674880 (PLoS One, 2018).
pIC50: −log10 of the molar value.

Key:
[1] = molecular target: Histone-lysine N-methyltransferase SMYD3 (Homo sapiens, UniProt Q9H7B4); assay: Inhibition of SMYD3 (unknown origin)
HT = assay: Antiproliferative activity against human HT cells in 2D growth culture; assay type: functional, cell-based
Method in brief: (§1)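 2D monolayer proliferation screen across the 240-line Eurofins Oncopanel of human cancer cell lines (mycoplasma-negative, STR-verified). Compound was titrated to a highest tested concentration of 25 μM. Values are the mean of three replicates.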

[2] = Antiproliferative activity against human HLF cells in 2D growth culture; assay type: functional, cell-based; method in brief: as §1
NCI-H2029 = assay: Antiproliferative activity against human NCI-H2029 cells expressing wild-type KRAS; assay type: functional, cell-based
Method in brief: (§2)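 Proliferation of human lung cancer cell lines (NSCLC and others) with KRAS mutant or wild-type status. Compound was tested at concentrations up to 25 µM.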

NCI-H441 = assay: Antiproliferative activity against human NCI-H441 cells expressing KRAS G12V mutant; assay type: functional, cell-based; method in brief: as §2
SHP77 = assay: Antiproliferative activity against human SHP77 cells expressing KRAS G12V mutant; assay type: functional, cell-based
SK-LU-1 = assay: Antiproliferative activity against human SK-LU-1 cells expressing KRAS G12D mutant; assay type: functional, cell-based
5637 [3] = assay: Antiproliferative activity against human 5637 cells in 2D growth culture; assay type: functional, cell-based; method in brief: as §1
[4] = Antiproliferative activity against human C4-1 cells in 3D growth culture; assay type: functional, cell-based
Method in brief: (§3)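 3D proliferation in the Eurofins Oncopanel, with a panel of 140 human cancer cell lines grown in Matrigel. The highest concentration tested was 25 μM. Each value is the mean of three replicates.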

[5] = Antiproliferative activity against human SK-N-BE(2)-C cells in 3D growth culture; assay type: functional, cell-based
Method in brief: (§4)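 3D growth in matrigel, within a 140-cell-line panel of the Eurofins Oncopanel (mycoplasma negative, STR verified). Compound dosed across a concentration series with a top concentration of 25 μM. Each value is the mean of three replicates.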

HOS = assay: Antiproliferative activity against human HOS cells in 2D growth culture; assay type: functional, cell-based; method in brief: as §1
EB-3 = assay: Antiproliferative activity against human EB-3 cells in 2D growth culture; assay type: functional, cell-based; method in brief: as §1
Hs 766 [6] = assay: Antiproliferative activity against human Hs 766T cells in 2D growth culture; assay type: functional, cell-based; method in brief: as §1
RD [7] = assay: Antiproliferative activity against human RD cells in 2D growth culture; assay type: functional, cell-based; method in brief: as §1
PC-3 [8] = assay: Antiproliferative activity against human PC-3 cells in 3D growth culture; assay type: functional, cell-based; method in brief: as §3
EM-2 = assay: Antiproliferative activity against human EM-2 cells in 2D growth culture; assay type: functional, cell-based; method in brief: as §1
[9] = Antiproliferative activity against human MT-3 cells in 2D growth culture; assay type: functional, cell-based; method in brief: as §1
[10] = Antiproliferative activity against human C4-1 cells in 2D growth culture; assay type: functional, cell-based; method in brief: as §1
ES-2 [11] = assay: Antiproliferative activity against human ES2 cells in 3D growth culture; assay type: functional, cell-based; method in brief: as §3
T-24 = assay: Antiproliferative activity against human T24 cells in 2D growth culture; assay type: functional, cell-based
Method in brief: (§5)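 2D monolayer culture in the Eurofins Oncopanel of 240 cancer cell lines (mycoplasma negative, STR verified). Compound dosed across a concentration series with a top concentration of 25 μM. Each value is the mean of three replicates.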

[12] = Antiproliferative activity against human BC1 cells in 2D growth culture; assay type: functional, cell-based; method in brief: as §1
[13] = Antiproliferative activity against human SK-N-BE(2)-C cells in 2D growth culture; assay type: functional, cell-based; method in brief: as §5
HT-3 [14] = assay: Antiproliferative activity against human HT-3 cells in 2D growth culture; assay type: functional, cell-based; method in brief: as §1
Y79 [15] = assay: Antiproliferative activity against human Y79 cells in 2D growth culture; assay type: functional, cell-based; method in brief: as §5
ES-2 [16] = assay: Antiproliferative activity against human ES-2 cells in 2D growth culture; assay type: functional, cell-based; method in brief: as §1
RKO [17] = assay: Antiproliferative activity against human RKO cells in 3D growth culture; assay type: functional, cell-based; method in brief: as §4
DMS-153 = assay: Antiproliferative activity against human DMS-153 cells expressing wild-type KRAS; assay type: functional, cell-based; method in brief: as §2
SR = assay: Antiproliferative activity against human SR cells in 2D growth culture; assay type: functional, cell-based; method in brief: as §5
U-266 = assay: Antiproliferative activity against human U266B1 cells in 2D growth culture; assay type: functional, cell-based; method in brief: as §5
HLE = assay: Antiproliferative activity against human HLE cells in 2D growth culture; assay type: functional, cell-based; method in brief: as §1
RD [18] = assay: Antiproliferative activity against human RD cells in 3D growth culture; assay type: functional, cell-based; method in brief: as §3
DK-MG = assay: Antiproliferative activity against human DK-MG cells in 2D growth culture; assay type: functional, cell-based; method in brief: as §1
HT-3 [19] = assay: Antiproliferative activity against human HT-3 cells in 3D growth culture; assay type: functional, cell-based; method in brief: as §3
SW1573 = assay: Antiproliferative activity against human SW1573 cells expressing KRAS G12C mutant; assay type: functional, cell-based
RKO [20] = assay: Antiproliferative activity against human RKO cells in 2D growth culture; assay type: functional, cell-based; method in brief: as §1
C32 [21] = assay: Antiproliferative activity against human C32 cells in 3D growth culture; assay type: functional, cell-based; method in brief: as §3
[22] = Antiproliferative activity against human A7 cells in 2D growth culture; assay type: functional, cell-based; method in brief: as §1
COR-L88 = assay: Antiproliferative activity against human COR-L88 cells expressing wild-type KRAS; assay type: functional, cell-based; method in brief: as §2
JAR [23] = assay: Antiproliferative activity against human JAR cells in 2D growth culture; assay type: functional, cell-based; method in brief: as §1
NCI-H23 = assay: Antiproliferative activity against human NCI-H23 cells expressing KRAS G12C mutant; assay type: functional, cell-based; method in brief: as §2
A549 = assay: Antiproliferative activity against human A549 cells expressing KRAS G12S mutant; assay type: functional, cell-based; method in brief: as §2
[24] = Antiproliferative activity against human HLF cells in 3D growth culture; assay type: functional, cell-based; method in brief: as §3
Hs 766 [25] = assay: Antiproliferative activity against human Hs766T cells in 3D growth culture; assay type: functional, cell-based; method in brief: as §3
J82 [26] = assay: Antiproliferative activity against human J82 cells in 2D growth culture; assay type: functional, cell-based; method in brief: as §1
MX1 = assay: Antiproliferative activity against human MX1 cells in 2D growth culture; assay type: functional, cell-based; method in brief: as §1
Y79 [27] = assay: Antiproliferative activity against human Y79 cells in 3D growth culture; assay type: functional, cell-based; method in brief: as §4
J82 [28] = assay: Antiproliferative activity against human J82 cells in 3D growth culture; assay type: functional, cell-based; method in brief: as §3
C32 [29] = assay: Antiproliferative activity against human C32 cells in 2D growth culture; assay type: functional, cell-based; method in brief: as §1
SH-4 [30] = assay: Antiproliferative activity against human SH-4 cells in 3D growth culture; assay type: functional, cell-based; method in brief: as §4
AGS = assay: Antiproliferative activity against human AGS cells in 2D growth culture; assay type: functional, cell-based; method in brief: as §1
JAR [31] = assay: Antiproliferative activity against human JAR cells in 3D growth culture; assay type: functional, cell-based; method in brief: as §3
5637 [32] = assay: Antiproliferative activity against human 5637 cells in 3D growth culture; assay type: functional, cell-based; method in brief: as §3
DMS-53 = assay: Antiproliferative activity against human DMS-53 expressing wild-type KRAS; assay type: functional, cell-based; method in brief: as §2
HepG2 = assay: Antiproliferative activity against human HepG2 cells; assay type: functional, cell-based
SH-4 [33] = assay: Antiproliferative activity against human SH-4 cells in 2D growth culture; assay type: functional, cell-based; method in brief: as §5
NCI-H2081 = assay: Antiproliferative activity against human NCI-H2081 cells expressing wild-type KRAS; assay type: functional, cell-based; method in brief: as §2
PC-3 [34] = assay: Antiproliferative activity against human PC-3 cells in 2D growth culture; assay type: functional, cell-based; method in brief: as §1
H4 = assay: Antiproliferative activity against human H4 cells in 2D growth culture; assay type: functional, cell-based; method in brief: as §1
NCI-H2122 = assay: Antiproliferative activity against human NCI-H2122 cells expressing KRAS G12C mutant; assay type: functional, cell-based; method in brief: as §2
KLE = assay: Antiproliferative activity against human KLE cells in 2D growth culture; assay type: functional, cell-based; method in brief: as §1
COR-L105 = assay: Antiproliferative activity against human COR-L105 cells expressing wild-type KRAS; assay type: functional, cell-based; method in brief: as §2
DB = assay: Antiproliferative activity against human DB cells in 2D growth culture; assay type: functional, cell-based; method in brief: as §1
[35] = Antiproliferative activity against human MT-3 cells in 3D growth culture; assay type: functional, cell-based; method in brief: as §3
DOHH-2 = assay: Antiproliferative activity against human DOHH-2 cells in 2D growth culture; assay type: functional, cell-based; method in brief: as §1

Histone-lysine N-methyltransferase SMYD3, sequence (Q9H7B4 whole entry): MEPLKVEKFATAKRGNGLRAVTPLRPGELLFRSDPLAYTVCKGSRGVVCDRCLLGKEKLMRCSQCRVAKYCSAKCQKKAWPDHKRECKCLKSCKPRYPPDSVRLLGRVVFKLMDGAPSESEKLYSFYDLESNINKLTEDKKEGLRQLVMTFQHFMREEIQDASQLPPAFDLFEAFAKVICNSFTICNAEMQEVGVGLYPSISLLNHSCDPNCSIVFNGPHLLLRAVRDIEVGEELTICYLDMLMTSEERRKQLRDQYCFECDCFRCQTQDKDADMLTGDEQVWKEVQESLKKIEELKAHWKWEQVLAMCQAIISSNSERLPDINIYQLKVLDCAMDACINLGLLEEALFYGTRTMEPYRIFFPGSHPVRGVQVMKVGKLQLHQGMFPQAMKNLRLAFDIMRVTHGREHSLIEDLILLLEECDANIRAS

Structure (SMILES): O=C1Cc2cc(C(=O)N[C@H]3C[C@H]4CC[C@@H](C3)N4S(=O)(=O)CC3CCN(CCCC(F)(F)F)CC3)c(Cl)cc2N1
- pIC50 [1]: 8.30

Structure (SMILES): N[C@H]1CC[C@H](S(=O)(=O)N2[C@@H]3CC[C@H]2C[C@@H](NC(=O)c2cc(C4CC4)on2)C3)CC1
- pIC50 (HT): < 4.60
- pIC50 [2]: < 4.60
- pIC50 (NCI-H2029): < 4.70
- pIC50 (NCI-H441): < 4.70
- pIC50 (SHP77): < 4.70
- pIC50 (SK-LU-1): < 4.70
- pIC50 5637 [3]: < 4.60
- pIC50 [4]: < 4.60
- pIC50 [5]: < 4.60
- pIC50 (HOS): < 4.60
- pIC50 (EB-3): < 4.60
- pIC50 (Hs 766 [6]): < 4.60
- pIC50 (RD [7]): < 4.60
- pIC50 (PC-3 [8]): < 4.60
- pIC50 (EM-2): < 4.60
- pIC50 [9]: < 4.60
- pIC50 [10]: < 4.60
- pIC50 (ES-2 [11]): < 4.60
- pIC50 (T-24): < 4.60
- pIC50 [12]: < 4.60
- pIC50 [13]: < 4.60
- pIC50 (HT-3 [14]): < 4.60
- pIC50 (Y79 [15]): < 4.60
- pIC50 (ES-2 [16]): < 4.60
- pIC50 (RKO [17]): < 4.60
- pIC50 (DMS-153): < 4.70
- pIC50 (SR): < 4.60
- pIC50 (U-266): < 4.60
- pIC50 (HLE): < 4.60
- pIC50 (RD [18]): < 4.60
- pIC50 (DK-MG): < 4.60
- pIC50 (HT-3 [19]): < 4.60
- pIC50 (SW1573): < 4.70
- pIC50 (RKO [20]): < 4.60
- pIC50 (C32 [21]): < 4.60
- pIC50 [22]: < 4.60
- pIC50 (COR-L88): < 4.70
- pIC50 (JAR [23]): < 4.60
- pIC50 (NCI-H23): < 4.70
- pIC50 (A549): < 4.70
- pIC50 [24]: < 4.60
- pIC50 (Hs 766 [25]): < 4.60
- pIC50 (J82 [26]): < 4.60
- pIC50 (MX1): < 4.60
- pIC50 (Y79 [27]): < 4.60
- pIC50 (J82 [28]): < 4.60
- pIC50 (C32 [29]): < 4.60
- pIC50 (SH-4 [30]): < 4.60
- pIC50 (AGS): < 4.60
- pIC50 (JAR [31]): < 4.60
- pIC50 5637 [32]: < 4.60
- pIC50 (DMS-53): < 4.70
- pIC50 (HepG2): < 4.40
- pIC50 (SH-4 [33]): < 4.60
- pIC50 (NCI-H2081): < 4.70
- pIC50 (PC-3 [34]): < 4.60
- pIC50 (H4): < 4.60
- pIC50 (NCI-H2122): < 4.70
- pIC50 (KLE): < 4.60
- pIC50 (COR-L105): < 4.70
- pIC50 (DB): < 4.60
- pIC50 [35]: < 4.60
- pIC50 (DOHH-2): < 4.60
